{"source": "ChEMBL document CHEMBL5053485", "about": "“Targeting Acute Myelogenous Leukemia Using Potent Human Dihydroorotate Dehydrogenase Inhibitors Based on the 2-Hydroxypyrazolo[1,5-a]pyridine Scaffold: SAR of the Biphenyl Moiety” (J Med Chem, 2021)", "key": {"THP-1 [1]": {"test_system": "THP-1", "assay": "Induction of apoptosis in human THP-1 cells at 0.1 uM after 3 days by Annexin-V-FITC staining based flow cytometry relative to control", "type": "functional, cell-based", "conditions": "time 3.0 day", "in_short": "(§1)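 After 3 days, annexin V-FITC was read by flow cytometry. Significance versus DMSO used two-tailed paired t tests (P < 0.05). The assay was also run with 100 μM uridine.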"}, "Jurkat": {"test_system": "Jurkat", "assay": "Cytotoxicity against human Jurkat cells assessed as concentration required to induce more than 30% cytotoxicity incubated for 3 days by CSFE dye based assay", "type": "cell-based", "conditions": "72 h, time 3 day"}, "THP-1 [2]": {"test_system": "THP-1", "assay": "Induction of cell differentiation in human THP-1 cells assessed as CD14 expression at 0.1 uM after 3 days by flow cytometric analysis", "type": "functional, cell-based", "conditions": "time 3.0 day"}, "[3]": {"assay": "n-Octanol/PBS partition coefficient, logD of the compound at pH 7.4 incubated for 20 mins by shake flask method", "type": "physicochemical"}, "[4]": {"assay": "Solubility of compound in PBS at pH 7.4 after 24 hrs by UHPLC analysis", "type": "physicochemical"}, "[5]": {"assay": "Protein binding in human serum at 50 uM after 1 hr by RP-UHPLC method", "type": "ADME, cell-free", "conditions": "read-out: PB (converted)"}, "THP-1 [6]": {"test_system": "THP-1", "assay": "Induction of apoptosis in human THP-1 cells at 1 uM after 3 days by Annexin-V-FITC staining based flow cytometry relative to control", "type": "functional, cell-based", "conditions": "time 3.0 day", "in_short": "as §1"}, "THP-1 [7]": {"test_system": "THP-1", "assay": "Induction of cell differentiation in human THP-1 cells assessed as CD14 expression at 1 uM after 3 days by flow cytometric analysis", "type": "functional, cell-based", "conditions": "time 3.0 day"}, "[8]": {"assay": "Metabolic stability in Sprague-Dawley rat liver microsomes assessed as parent compound remaining after 30 mins", "type": "ADME, Microsome", "conditions": "0.5 h", "in_short": "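The regenerating system contained MgCl₂, NADP⁺, Glu6P and G6PDH. Controls were heat-inactivated microsomes and no regenerating system. Samples taken at 0–120 min were quenched in cold acetonitrile and analysed by HPLC–HRMS.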"}}, "note": "The source made the active and inactive calls. The calls are words filed in the database; no cut-off is given here."}
{"smiles": "O=C(Nc1c(F)c(F)c(-c2cccc(C(F)(F)F)c2)c(F)c1F)c1c(O)nn2ccccc12", "values": [{"measurement": "Activity", "setting": "THP-1 [1]", "result": "Active"}, {"measurement": "Activity", "setting": "Jurkat", "result": "> 100", "unit": "µM"}, {"measurement": "Activity", "setting": "THP-1 [2]", "result": "Active"}]}
{"smiles": "O=C(Nc1c(F)c(F)c(-c2cccc(F)c2)c(F)c1F)c1c(O)nn2ccccc12", "values": [{"measurement": "Activity", "setting": "THP-1 [1]", "result": "Active"}, {"measurement": "Activity", "setting": "THP-1 [2]", "result": "Active"}, {"measurement": "logD at 20 min", "setting": "[3]", "result": 2.09}]}
{"smiles": "O=C(Nc1c(F)c(F)c(-c2cccc(OC(F)(F)F)c2)c(F)c1F)c1c(O)nn2ccccc12", "values": [{"measurement": "Activity", "setting": "THP-1 [1]", "result": "Active"}, {"measurement": "Activity", "setting": "Jurkat", "result": "> 100", "unit": "µM"}, {"measurement": "Activity", "setting": "THP-1 [2]", "result": "Active"}]}
{"smiles": "CCn1c(CO)nn(-c2cc(O[C@@H](C)C(F)(F)F)c(C(=O)Nc3c(F)cccc3Cl)cc2F)c1=O", "values": [{"measurement": "solubility at 24 h", "setting": "[4]", "result": "< 1", "unit": "µM"}, {"measurement": "fraction unbound at 1 h, 50 µM", "setting": "[5]", "result": 0.099}, {"measurement": "logD at 20 min", "setting": "[3]", "result": 2.7}]}
{"smiles": "O=C(Nc1c(F)c(F)c(-c2ccccc2)c(F)c1F)c1c(O)nn2c(Cl)cccc12", "values": [{"measurement": "solubility at 24 h", "setting": "[4]", "result": "< 6", "unit": "µM"}]}
{"smiles": "O=C(Nc1c(F)c(F)c(-c2cccnc2)c(F)c1F)c1c(O)nn2ccccc12", "values": [{"measurement": "Activity", "setting": "THP-1 [6]", "result": "inactive"}, {"measurement": "Activity", "setting": "THP-1 [7]", "result": "inactive"}]}
{"smiles": "CCCOc1cccc(-c2c(F)c(F)c(NC(=O)c3c(O)nn4ccccc34)c(F)c2F)c1", "values": [{"measurement": "Activity", "setting": "THP-1 [1]", "result": "Active"}, {"measurement": "Stability", "setting": "[8]", "result": "Unstable"}, {"measurement": "Activity", "setting": "Jurkat", "result": "> 100", "unit": "µM"}, {"measurement": "Activity", "setting": "THP-1 [2]", "result": "Active"}]}
{"smiles": "O=C(Nc1c(F)c(F)c(N2CCOCC2)c(F)c1F)c1c(O)nn2ccccc12", "values": [{"measurement": "Activity", "setting": "THP-1 [6]", "result": "inactive"}, {"measurement": "Activity", "setting": "THP-1 [7]", "result": "inactive"}]}
{"smiles": "O=C(Nc1c(F)c(F)c(-c2cccc(O)c2)c(F)c1F)c1c(O)nn2ccccc12", "values": [{"measurement": "Activity", "setting": "THP-1 [6]", "result": "inactive"}, {"measurement": "Activity", "setting": "THP-1 [7]", "result": "inactive"}]}
{"smiles": "O=C(Nc1c(F)c(F)c(-c2ccccc2)c(F)c1F)c1c(O)nn2c1CCCC2", "values": [{"measurement": "solubility at 24 h", "setting": "[4]", "result": "< 6", "unit": "µM"}]}
{"smiles": "COc1cccc(-c2c(F)c(F)c(NC(=O)c3c(O)nn4ccccc34)c(F)c2F)c1", "values": [{"measurement": "Activity", "setting": "THP-1 [1]", "result": "Active"}, {"measurement": "Activity", "setting": "THP-1 [2]", "result": "Active"}]}
{"smiles": "O=C(Nc1c(F)c(F)c(-c2ccnc(C(F)(F)F)c2)c(F)c1F)c1c(O)nn2ccccc12", "values": [{"measurement": "Activity", "setting": "THP-1 [6]", "result": "inactive"}, {"measurement": "Activity", "setting": "THP-1 [7]", "result": "inactive"}]}
{"smiles": "COc1cccc(-c2cc(F)c(Nc3ncccc3C(=O)O)c(F)c2)c1", "note": "[ASLAN-003]", "values": [{"measurement": "fraction unbound at 1 h, 50 µM", "setting": "[5]", "result": "< 0.01"}]}
{"smiles": "Cc1c(-c2ccc(-c3ccccc3F)cc2)nc2ccc(F)cc2c1C(=O)O", "note": "[BREQUINAR]", "values": [{"measurement": "logD at 20 min", "setting": "[3]", "result": 1.83}]}
